Results taken from ChEMBL document CHEMBL5046273, “Development of a Novel, Small-Molecule Brain-Penetrant Histone Deacetylase Inhibitor That Enhances Spatial Memory Formation in Mice” (J Med Chem, 2022).
Calls of active or inactive are those of the source. No cut-off for these calls is given here.

Legend:
Histone deacetylase 2 [1] = molecular target: T1, Histone deacetylase 2 (Homo sapiens, UniProt Q92769); experiment: Inhibition of recombinant human full-length HDAC2 preincubated for 20 mins with DTT followed by enzyme addition and measured after 10 mins by Glo-luminescence assay
T1 sequence (Q92769 whole entry): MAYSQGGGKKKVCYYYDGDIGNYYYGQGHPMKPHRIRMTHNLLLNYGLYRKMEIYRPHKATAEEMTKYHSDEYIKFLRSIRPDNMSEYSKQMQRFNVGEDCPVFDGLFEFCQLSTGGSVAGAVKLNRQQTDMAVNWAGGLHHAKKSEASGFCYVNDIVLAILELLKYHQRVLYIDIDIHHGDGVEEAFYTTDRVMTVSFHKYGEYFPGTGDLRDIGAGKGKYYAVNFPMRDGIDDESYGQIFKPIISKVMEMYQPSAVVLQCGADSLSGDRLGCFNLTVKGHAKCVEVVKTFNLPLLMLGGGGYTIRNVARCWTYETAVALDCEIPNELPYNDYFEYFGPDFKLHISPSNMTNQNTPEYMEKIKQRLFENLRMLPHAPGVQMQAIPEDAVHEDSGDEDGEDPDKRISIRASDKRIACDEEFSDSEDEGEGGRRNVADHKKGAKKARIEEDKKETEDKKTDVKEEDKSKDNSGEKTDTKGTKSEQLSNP
In short: (§1)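 Compounds were serially diluted and incubated with enzyme for 10 min. HDAC-Glo I/II substrate/developer was then added, and luminescence read after 40 min at 23 °C. IC50 from four-parameter fits from two independent titrations, mean ± SD.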

DU-145 = experiment: Cytotoxicity against human DU-145 cells assessed as reduction in cell viability at 0.00125 to 100 uM incubated for 48 hrs by MTT assay; format: functional, cell-based; conditions: dose 0.00125-100 µM
In short: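 DU145 cells in DMEM with 10% FBS were seeded at 14 000 cells/well and allowed to adhere for 24 h. Test agents were diluted from 10 mM DMSO stocks (100, 50, 25 µM; 10, 5, 1.25 nM) and applied in triplicate for 48 h at 37 °C, 5% CO2, with DMSO as vehicle. Read-out was 250 µg/mL MTT for 4 h, DMSO solubilization, and A570 with 690 nm reference. Values normalized to DMSO.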

Histone deacetylase 2 [2] = molecular target: T1, Histone deacetylase 2; experiment: Inhibition of recombinant human full-length HDAC2 incubated for 10 mins by Glo-luminescence assay; in short: as §1

For `CC(C)(C)NC(=O)CC(O)/C=C/CCSSCC/C=C/C(O)CC(=O)NC(C)(C)C` (stereo not drawn), the IC50 (Histone deacetylase 2 [1]) was 18 µM, the Activity (DU-145) was “inactive” and the IC50 (Histone deacetylase 2 [2]) was over 100 µM.
